The source made the active and inactive calls. No cut-off for these calls is given here.
How the values were obtained:
[1] = biological target: T1, Nucleotide-binding oligomerization domain-containing protein 1 (Homo sapiens) (UniProt Q9Y239); experiment: Agonist activity at NOD1 in HEK-Blue hNOD2 cells assessed as increase in NFkappaB transactivation-mediated SEAP activity measured after 18 hrs by spectrophotometric method; format: cell-based; conditions: HEK-Blue hNOD1, in the assay text read “HEK-Blue hNOD1 cells” for “HEK-Blue hNOD2 cells”
T1 sequence (whole entry): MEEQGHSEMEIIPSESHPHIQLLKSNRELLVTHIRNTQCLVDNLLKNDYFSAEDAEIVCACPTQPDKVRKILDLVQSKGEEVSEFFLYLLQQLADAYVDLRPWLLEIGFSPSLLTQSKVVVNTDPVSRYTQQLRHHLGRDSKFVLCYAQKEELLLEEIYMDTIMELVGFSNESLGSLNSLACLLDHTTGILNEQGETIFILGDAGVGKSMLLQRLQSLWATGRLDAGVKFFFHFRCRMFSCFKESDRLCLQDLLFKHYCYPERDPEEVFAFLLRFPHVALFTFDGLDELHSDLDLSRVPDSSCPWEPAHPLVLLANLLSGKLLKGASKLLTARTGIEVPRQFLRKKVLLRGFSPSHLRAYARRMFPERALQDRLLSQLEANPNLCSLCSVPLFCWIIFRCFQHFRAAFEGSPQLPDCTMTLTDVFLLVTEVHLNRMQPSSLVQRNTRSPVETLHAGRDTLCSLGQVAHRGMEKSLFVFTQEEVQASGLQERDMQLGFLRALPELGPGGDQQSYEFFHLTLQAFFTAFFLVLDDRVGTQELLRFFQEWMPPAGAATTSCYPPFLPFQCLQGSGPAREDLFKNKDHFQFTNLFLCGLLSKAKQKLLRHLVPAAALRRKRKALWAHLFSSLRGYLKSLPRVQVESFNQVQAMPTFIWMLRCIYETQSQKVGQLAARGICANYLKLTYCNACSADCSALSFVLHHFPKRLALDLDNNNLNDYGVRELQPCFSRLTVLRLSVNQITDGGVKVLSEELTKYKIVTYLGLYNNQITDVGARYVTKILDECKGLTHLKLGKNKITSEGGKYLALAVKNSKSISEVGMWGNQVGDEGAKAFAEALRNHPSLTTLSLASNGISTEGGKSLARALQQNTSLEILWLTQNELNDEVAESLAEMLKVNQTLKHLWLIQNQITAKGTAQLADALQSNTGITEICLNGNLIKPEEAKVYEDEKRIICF
Method in brief: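 Counter-screen in HEK-Blue NOD1 cells (HEK293 stably expressing human NOD1 plus an NF-κB-inducible SEAP reporter), seeded at 2.5 × 10^5 cells/mL in HEK-Blue detection medium. Compounds at 2 μM versus 0.1% DMSO vehicle, 18 h at 37 °C, 5% CO2. SEAP read as absorbance at 630 nm. Duplicates, at least two independent experiments.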

[2] = Cytotoxicity against HEK-Blue hNOD2 cells assessed as reduction in metabolic activity at 20 uM incubated for 18 hrs by MTS assay; format: toxicity, cell-based; conditions: human, hek-blue hnod2, 18 h
Method in brief: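 HEK-Blue NOD2 cells, 40 000 per well, exposed to 20 μM compound or 0.1% DMSO for 18 h at 37 °C, 5% CO2. Metabolic activity measured by MTS (CellTiter 96 AQueous One) reagent. Duplicates, two independent biological replicates.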

[3] = test system: PBMC; experiment: Immunostimulatory activity in human PBMC cells assessed as increase in LPS-induced IL-1beta production at 2 uM incubated for 18 hrs by flow cytometry analysis; format: functional, cell-based
Method in brief: (§1)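 Human PBMCs from healthy donors, 1 × 10^6 cells/mL in RPMI 1640 with 10% FBS, treated with 2 μM compound or 0.1% DMSO, without or with LPS 10 ng/mL, for 18 h at 37 °C. Supernatant cytokines quantified by cytometric bead array (human inflammatory panel) on a flow cytometer against recombinant standards. Four independent donors. Repeated-measures one-way ANOVA with Dunnett.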

[4] = test system: PBMC; experiment: Immunostimulatory activity in human PBMC cells assessed as increase in LPS-induced IL-8 production at 2 uM incubated for 18 hrs by flow cytometry analysis; format: functional, cell-based; method in brief: as §1
[5] = test system: PBMC; experiment: Immunostimulatory activity in human PBMC cells assessed as increase in LPS-induced TNF-alpha production at 2 uM incubated for 18 hrs by flow cytometry analysis; format: functional, cell-based; method in brief: as §1
[6] = test system: PBMC; experiment: Immunostimulatory activity in human PBMC cells assessed as increase in LPS-induced IL-6 production at 2 uM incubated for 18 hrs by flow cytometry analysis; format: functional, cell-based; method in brief: as §1
[7] = test system: PBMC; experiment: Immunostimulatory activity in human PBMC cells assessed as increase in IL-6 production at 2 uM incubated for 18 hrs by flow cytometry analysis; format: functional, cell-based; method in brief: as §1
[8] = test system: PBMC; experiment: Immunostimulatory activity in human PBMC cells assessed as increase in IL-1beta production at 2 uM incubated for 18 hrs by flow cytometry analysis; format: functional, cell-based; method in brief: as §1
[9] = test system: PBMC; experiment: Immunostimulatory activity in human PBMC cells assessed as increase in TNF-alpha production at 2 uM incubated for 18 hrs by flow cytometry analysis; format: functional, cell-based; method in brief: as §1
[10] = test system: PBMC; experiment: Immunostimulatory activity in human PBMC cells assessed as increase in IL-8 production at 2 uM incubated for 18 hrs by flow cytometry analysis; format: functional, cell-based; method in brief: as §1

Compound | Activity [1] | Activity [2] | further results
CCOC(=O)CC[C@@H](NC(=O)[C@@H](NC(=O)CNC(=O)/C=C/c1ccc(N)cc1)C(C)C)C(=O)OCC | inactive | Non-Toxic | –
COc1cc(/C=C/C(=O)NCC(=O)N[C@H](C(=O)N[C@H](CCC(=O)OC(C)(C)C)C(=O)OC(C)(C)C)C(C)C)ccc1O | inactive | Non-Toxic | –
COc1cc(/C=C/C(=O)NCC(=O)N[C@H](C(=O)N[C@H](CCC(=O)OC2CCCC2)C(=O)OC2CCCC2)C(C)C)ccc1OC(C)=O | inactive | Non-Toxic | –
CCCCCCCCCCCC(=O)Oc1ccc(/C=C/C(=O)NCC(=O)N[C@H](C(=O)N[C@H](CCC(=O)OC2CCCC2)C(=O)OC2CCCC2)C(C)C)cc1OC | inactive | Non-Toxic | –
CCOC(=O)CC[C@@H](NC(=O)[C@@H](NC(=O)CNC(=O)/C=C/c1ccc(OC)c(OC)c1)C(C)C)C(=O)OCC | inactive | Non-Toxic | –
CCCCNC(=O)CC[C@@H](NC(=O)[C@@H](NC(=O)CNC(=O)/C=C/c1ccc(O)c(OC)c1)C(C)C)C(=O)OC(C)(C)C | inactive | Non-Toxic | –
CCOC(=O)CC[C@@H](NC(=O)[C@@H](NC(=O)CNC(=O)/C=C/c1ccc(C(C)C)cc1)C(C)C)C(=O)OCC | inactive | Non-Toxic | –
CCOC(=O)CC[C@@H](NC(=O)[C@@H](NC(=O)CNC(=O)C1CC1c1ccc(O)c(OC)c1)C(C)C)C(=O)OCC (some centres undefined) | inactive | Non-Toxic | –
CCCCCCCCCCCCCCCCCC(=O)NCCCC[C@H](NC(=O)CC[C@@H](NC(=O)[C@@H](NC(=O)CNC(=O)/C=C/c1ccc(O)c(OC)c1)C(C)C)C(=O)OCC)C(=O)OC | inactive | Non-Toxic | –
CCOC(=O)CC[C@@H](NC(=O)[C@@H](NC(=O)CNC(=O)C1CC1c1ccc(OC)c(OC)c1)C(C)C)C(=O)OCC (some centres undefined) | inactive | Non-Toxic | –
CCCCCCCCCCCCCCCCCC(=O)Oc1ccc(/C=C/C(=O)NCC(=O)N[C@H](C(=O)N[C@H](CCC(=O)OC2CCCC2)C(=O)OC2CCCC2)C(C)C)cc1OC | inactive | Non-Toxic | –
CCOC(=O)CC[C@@H](NC(=O)[C@@H](NC(=O)CNC(=O)CCCc1ccc(O)c(OC)c1)C(C)C)C(=O)OCC | inactive | Non-Toxic | –
CCOC(=O)CC[C@@H](NC(=O)[C@@H](NC(=O)CNC(=O)[C@H]1C[C@@H]1c1ccc(F)c(F)c1)C(C)C)C(=O)OCC | inactive | Non-Toxic | –
CCOC(=O)CC[C@@H](NC(=O)[C@H](COCc1ccccc1)NC(=O)CNC(=O)/C=C/c1ccc(O)c(OC)c1)C(=O)OCC | inactive | Non-Toxic | –
CCCCNC(=O)CC[C@@H](NC(=O)[C@@H](NC(=O)CNC(=O)/C=C/c1ccc(O)c(OC)c1)C(C)C)C(=O)NCCCC | inactive | Non-Toxic | –
COc1cc(/C=C/C(=O)NCC(=O)N[C@H](C(=O)N[C@H](CCC(=O)OC(C)(C)C)C(=O)N(C)OC)C(C)C)ccc1O | inactive | Non-Toxic | –
CCOC(=O)CC[C@@H](NC(=O)[C@@H](NC(=O)CNC(=O)C1CC1c1ccc(F)c(F)c1)C(C)C)C(=O)OCC (some centres undefined) | inactive | Non-Toxic | –

Compound | Activity [1] | Activity [2] | further results
CCOC(=O)CC[C@@H](NC(=O)[C@@H](NC(=O)CNC(=O)/C=C/c1ccc(O)c(O)c1)C(C)C)C(=O)OCC | inactive | Non-Toxic | –
CCOC(=O)[C@@H](CCC(=O)N[C@@H](CCCCN)C(=O)OC)NC(=O)[C@@H](NC(=O)CNC(=O)/C=C/c1ccc(O)c(OC)c1)C(C)C | inactive | Non-Toxic | –
CCCCCCCCCCCCCCCCCC(=O)Oc1ccc(/C=C/C(=O)NCC(=O)N[C@@H](CO)C(=O)N[C@H](CCC(=O)OCC)C(=O)OCC)cc1OC | inactive | Non-Toxic | –
CCOC(=O)CC[C@@H](NC(=O)[C@@H](NC(=O)CNC(=O)/C=C/c1ccc(O)c(OC)c1)[C@@H](C)O)C(=O)OCC | inactive | Non-Toxic | –
COc1cc(/C=C/C(=O)NCC(=O)N[C@H](C(=O)N[C@H](CCC(=O)OC(C)(C)C)C(=O)N2CCCC2)C(C)C)ccc1O | inactive | Non-Toxic | –
CCCCCCCCCCCCCCCCCC(=O)Oc1ccc(/C=C/C(=O)NCC(=O)N[C@@H](COCc2ccccc2)C(=O)N[C@H](CCC(=O)OCC)C(=O)OCC)cc1OC | inactive | Non-Toxic | –
COc1cc(/C=C/C(=O)NCC(=O)N[C@H](C(=O)N[C@H](CCC(=O)N(C)OC)C(=O)OC(C)(C)C)C(C)C)ccc1O | inactive | Non-Toxic | –
CCOC(=O)CC[C@@H](NC(=O)[C@@H](NC(=O)CNC(=O)[C@@H]1C[C@H]1c1ccc(F)c(F)c1)C(C)C)C(=O)OCC | inactive | Non-Toxic | –
CCOC(=O)CC[C@@H](NC(=O)[C@@H](NC(=O)CNC(=O)/C=C/c1ccc(OC(C)=O)c(OC)c1)C(C)C)C(=O)OCC | inactive | Non-Toxic | Activity [3]: Active; Activity [4]: Active; Activity [5]: Active; Activity [6]: Active; Activity [7]: Active; Activity [8]: Active; Activity [9]: Active; Activity [10]: Active
CCOC(=O)CC[C@@H](NC(=O)[C@@H](NC(=O)CNC(=O)/C=C/c1ccc([N+](=O)[O-])cc1)C(C)C)C(=O)OCC | inactive | Non-Toxic | –
CCNC(=O)CC[C@@H](NC(=O)[C@@H](NC(=O)CNC(=O)/C=C/c1ccc(O)c(OC)c1)C(C)C)C(=O)NCC | inactive | Non-Toxic | –
COc1cc(/C=C/C(=O)NCC(=O)N[C@H](C(=O)N[C@H](CCC(=O)N2CCCC2)C(=O)OC(C)(C)C)C(C)C)ccc1O | inactive | Non-Toxic | –
CCOC(=O)CC[C@@H](NC(=O)[C@@H](NC(=O)CNC(=O)CCc1ccc(O)c(OC)c1)C(C)C)C(=O)OCC | inactive | Non-Toxic | –
CCCCCCCCCCCCCCCCCCOC(=O)CC[C@@H](NC(=O)[C@@H](NC(=O)CNC(=O)/C=C/c1ccc(O)c(OC)c1)C(C)C)C(=O)OCCCCCCCCCCCCCCCCCC | inactive | Non-Toxic | –
CONC(=O)CC[C@@H](NC(=O)[C@@H](NC(=O)CNC(=O)/C=C/c1ccc(O)c(OC)c1)C(C)C)C(=O)OC(C)(C)C | inactive | Non-Toxic | –
CCOC(=O)CC[C@@H](NC(=O)[C@H](CO)NC(=O)CNC(=O)/C=C/c1ccc(O)c(OC)c1)C(=O)OCC | inactive | Non-Toxic | –

From ChEMBL document CHEMBL5038594, “Structural Fine-Tuning of Desmuramylpeptide NOD2 Agonists Defines Their In Vivo Adjuvant Activity” (J Med Chem, 2021)
